# Active and inactive are the calls of the source. The rule behind the calls is not given here.
# Test system: Salmonella enterica subsp. enterica serovar Typhi str. CT18
# Experiment: Antibacterial activity against Salmonella typhi at 1 mg/ml by agar well diffusion method
# Format: functional
# Details: not given
# How it was run: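 Agar well diffusion against Salmonella typhi. Samples were dissolved in DMSO at 1 mg per ml and applied to 6 mm diameter wells. A solvent-only well served as control. Activity was read as inhibition zone diameter in mm.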
row,Compound,inhibition zone (IZ)
1,COc1ccc(/C=N/NC(=O)C2=C(O)c3ccccc3S(=O)(=O)N2)cc1O,inactive
2,COc1ccc(/C=N/NC(=O)C2=C(O)c3ccccc3S(=O)(=O)N2)c(OC)c1OC,inactive
3,O=C(N/N=C/c1ccccc1O)C1=C(O)c2ccccc2S(=O)(=O)N1,inactive
4,COc1cc(/C=N/NC(=O)C2=C(O)c3ccccc3S(=O)(=O)N2)ccc1O,inactive
5,O=C(N/N=C/c1ccc(Cl)cc1Cl)C1=C(O)c2ccccc2S(=O)(=O)N1,inactive

# Same assay, conditions: read-out: IZ
row,Compound,zone of inhibition at 1000 µg/mL [mm]
1,O=C(N/N=C/c1ccc([N+](=O)[O-])cc1)C1=C(O)c2ccccc2S(=O)(=O)N1,26
2,O=C(N/N=C/c1ccc(O)cc1O)C1=C(O)c2ccccc2S(=O)(=O)N1,28
3,O=C(N/N=C/c1ccccc1[N+](=O)[O-])C1=C(O)c2ccccc2S(=O)(=O)N1,11
4,COc1ccc(/C=N/NC(=O)C2=C(O)c3ccccc3S(=O)(=O)N2)cc1OC,11

# Test system: Staphylococcus aureus
# Experiment: Antibacterial activity against Staphylococcus aureus at 1 mg/ml by agar well diffusion method
# Format: functional
# Details: not given
# How it was run: (§1)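 Agar well diffusion; compounds loaded into 6 mm wells at 1 mg per ml DMSO, with a DMSO-only (0) control. Read-out: inhibition zone diameter (mm).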
row,Compound,inhibition zone (IZ)
1,O=C(N/N=C/c1ccc([N+](=O)[O-])cc1)C1=C(O)c2ccccc2S(=O)(=O)N1,inactive
2,O=C(N/N=C/c1ccc(O)cc1O)C1=C(O)c2ccccc2S(=O)(=O)N1,inactive
3,COc1ccc(/C=N/NC(=O)C2=C(O)c3ccccc3S(=O)(=O)N2)cc1OC,inactive
4,O=C(N/N=C/c1ccccc1O)C1=C(O)c2ccccc2S(=O)(=O)N1,inactive
5,O=C(N/N=C/c1ccc(Cl)cc1Cl)C1=C(O)c2ccccc2S(=O)(=O)N1,inactive

# Same assay, conditions: read-out: IZ
row,Compound,zone of inhibition at 1000 µg/mL [mm]
1,O=C(N/N=C/c1ccccc1[N+](=O)[O-])C1=C(O)c2ccccc2S(=O)(=O)N1,10
2,COc1ccc(/C=N/NC(=O)C2=C(O)c3ccccc3S(=O)(=O)N2)cc1O,10
3,COc1ccc(/C=N/NC(=O)C2=C(O)c3ccccc3S(=O)(=O)N2)c(OC)c1OC,21
4,COc1cc(/C=N/NC(=O)C2=C(O)c3ccccc3S(=O)(=O)N2)ccc1O,15

# Test system: Radical scavenging activity
# Experiment: Antioxidant activity assessed as DPPH radical scavenging activity after 30 mins
# Format: functional
# Parameters: concentration or dose not given beside the values
# Details: not given
# How it was run: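 Test sample (0.5 mM stock in DMSO, 5 µL) mixed with 95 µL DPPH in ethanol and incubated at 37 °C for 30 min. Absorbance read at 515 nm. Percent radical scavenging calculated against a DMSO-containing control; 3-tert-butyl-4-hydroxyanisole used as reference.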
row,Compound,Activity [%]
1,O=C(N/N=C/c1ccc([N+](=O)[O-])cc1)C1=C(O)c2ccccc2S(=O)(=O)N1,30.9
2,O=C(N/N=C/c1ccc(O)cc1O)C1=C(O)c2ccccc2S(=O)(=O)N1,65
3,O=C(N/N=C/c1ccccc1[N+](=O)[O-])C1=C(O)c2ccccc2S(=O)(=O)N1,37.3
4,COc1ccc(/C=N/NC(=O)C2=C(O)c3ccccc3S(=O)(=O)N2)cc1OC,38
5,COc1ccc(/C=N/NC(=O)C2=C(O)c3ccccc3S(=O)(=O)N2)cc1O,42.9
6,COc1ccc(/C=N/NC(=O)C2=C(O)c3ccccc3S(=O)(=O)N2)c(OC)c1OC,43.6
7,O=C(N/N=C/c1ccccc1O)C1=C(O)c2ccccc2S(=O)(=O)N1,40.7
8,COc1cc(/C=N/NC(=O)C2=C(O)c3ccccc3S(=O)(=O)N2)ccc1O,35
9,O=C(N/N=C/c1ccc(Cl)cc1Cl)C1=C(O)c2ccccc2S(=O)(=O)N1,43.8

# Test system: Shigella flexneri
# Experiment: Antibacterial activity against Shigella flexneri at 1 mg/ml by agar well diffusion method
# Format: functional
# Details: not given
# How it was run: as §1
row,Compound,inhibition zone (IZ)
1,O=C(N/N=C/c1ccc([N+](=O)[O-])cc1)C1=C(O)c2ccccc2S(=O)(=O)N1,inactive
2,O=C(N/N=C/c1ccc(O)cc1O)C1=C(O)c2ccccc2S(=O)(=O)N1,inactive
3,O=C(N/N=C/c1ccccc1[N+](=O)[O-])C1=C(O)c2ccccc2S(=O)(=O)N1,inactive
4,O=C(N/N=C/c1ccccc1O)C1=C(O)c2ccccc2S(=O)(=O)N1,inactive
5,COc1cc(/C=N/NC(=O)C2=C(O)c3ccccc3S(=O)(=O)N2)ccc1O,inactive

# Same assay, conditions: read-out: IZ
row,Compound,zone of inhibition at 1000 µg/mL [mm]
1,COc1ccc(/C=N/NC(=O)C2=C(O)c3ccccc3S(=O)(=O)N2)cc1OC,20
2,COc1ccc(/C=N/NC(=O)C2=C(O)c3ccccc3S(=O)(=O)N2)cc1O,10
3,COc1ccc(/C=N/NC(=O)C2=C(O)c3ccccc3S(=O)(=O)N2)c(OC)c1OC,22
4,O=C(N/N=C/c1ccc(Cl)cc1Cl)C1=C(O)c2ccccc2S(=O)(=O)N1,10

# Test system: Escherichia coli
# Experiment: Antibacterial activity against Escherichia coli at 1 mg/ml by agar well diffusion method
# Format: functional, organism-based
# Details: not given
# How it was run: as §1
row,Compound,inhibition zone (IZ)
1,O=C(N/N=C/c1ccc([N+](=O)[O-])cc1)C1=C(O)c2ccccc2S(=O)(=O)N1,inactive
2,O=C(N/N=C/c1ccc(O)cc1O)C1=C(O)c2ccccc2S(=O)(=O)N1,inactive
3,O=C(N/N=C/c1ccccc1[N+](=O)[O-])C1=C(O)c2ccccc2S(=O)(=O)N1,inactive
4,COc1ccc(/C=N/NC(=O)C2=C(O)c3ccccc3S(=O)(=O)N2)cc1OC,inactive
5,COc1ccc(/C=N/NC(=O)C2=C(O)c3ccccc3S(=O)(=O)N2)cc1O,inactive
6,COc1ccc(/C=N/NC(=O)C2=C(O)c3ccccc3S(=O)(=O)N2)c(OC)c1OC,inactive
7,O=C(N/N=C/c1ccccc1O)C1=C(O)c2ccccc2S(=O)(=O)N1,inactive
8,COc1cc(/C=N/NC(=O)C2=C(O)c3ccccc3S(=O)(=O)N2)ccc1O,inactive
9,O=C(N/N=C/c1ccc(Cl)cc1Cl)C1=C(O)c2ccccc2S(=O)(=O)N1,inactive

# Test system: Bacillus subtilis
# Experiment: Antibacterial activity against Bacillus subtilis at 1 mg/ml by agar well diffusion method
# Format: functional, organism-based
# Details: not given
# How it was run: as §1
row,Compound,inhibition zone (IZ)
1,O=C(N/N=C/c1ccc([N+](=O)[O-])cc1)C1=C(O)c2ccccc2S(=O)(=O)N1,inactive
2,O=C(N/N=C/c1ccc(O)cc1O)C1=C(O)c2ccccc2S(=O)(=O)N1,inactive
3,O=C(N/N=C/c1ccccc1[N+](=O)[O-])C1=C(O)c2ccccc2S(=O)(=O)N1,inactive
4,COc1ccc(/C=N/NC(=O)C2=C(O)c3ccccc3S(=O)(=O)N2)cc1OC,inactive
5,COc1ccc(/C=N/NC(=O)C2=C(O)c3ccccc3S(=O)(=O)N2)cc1O,inactive
6,COc1ccc(/C=N/NC(=O)C2=C(O)c3ccccc3S(=O)(=O)N2)c(OC)c1OC,inactive
7,O=C(N/N=C/c1ccccc1O)C1=C(O)c2ccccc2S(=O)(=O)N1,inactive
8,COc1cc(/C=N/NC(=O)C2=C(O)c3ccccc3S(=O)(=O)N2)ccc1O,inactive
9,O=C(N/N=C/c1ccc(Cl)cc1Cl)C1=C(O)c2ccccc2S(=O)(=O)N1,inactive

# Test system: Pseudomonas aeruginosa
# Experiment: Antibacterial activity against Pseudomonas aeruginosa at 1 mg/ml by agar well diffusion method
# Format: functional, organism-based
# Details: not given
# How it was run: as §1
row,Compound,inhibition zone (IZ)
1,O=C(N/N=C/c1ccc([N+](=O)[O-])cc1)C1=C(O)c2ccccc2S(=O)(=O)N1,inactive
2,O=C(N/N=C/c1ccc(O)cc1O)C1=C(O)c2ccccc2S(=O)(=O)N1,inactive
3,O=C(N/N=C/c1ccccc1[N+](=O)[O-])C1=C(O)c2ccccc2S(=O)(=O)N1,inactive
4,COc1ccc(/C=N/NC(=O)C2=C(O)c3ccccc3S(=O)(=O)N2)cc1OC,inactive
5,COc1ccc(/C=N/NC(=O)C2=C(O)c3ccccc3S(=O)(=O)N2)cc1O,inactive
6,COc1ccc(/C=N/NC(=O)C2=C(O)c3ccccc3S(=O)(=O)N2)c(OC)c1OC,inactive
7,O=C(N/N=C/c1ccccc1O)C1=C(O)c2ccccc2S(=O)(=O)N1,inactive
8,COc1cc(/C=N/NC(=O)C2=C(O)c3ccccc3S(=O)(=O)N2)ccc1O,inactive
9,O=C(N/N=C/c1ccc(Cl)cc1Cl)C1=C(O)c2ccccc2S(=O)(=O)N1,inactive

# — ChEMBL document CHEMBL1138569, “A facile synthesis of novel biologically active 4-hydroxy-N'-(benzylidene)-2H-benzo[e][1,2]thiazine-3-carbohydrazide 1,1-dioxides” (2009)
